According to ChEMBL document CHEMBL1131115, “Strategies to target kyotorphin analogues to the brain” (1998):
Where a SMILES comes first, the peptide text is derived from it.

Species: Rattus norvegicus
Assay: Compound was evaluated for brain targeted delivery system by Tail flick latency as an index of spinal cord mediated analgesia in rats
Format: functional
Outline: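 Male Sprague-Dawley rats, 250-300 g, housed singly at ~25 °C. Compounds in 0.2 mL propylene glycol:DMSO (2:1) given iv via tail vein, 0.0223 mmol/kg (equivalent to 7.5 mg/kg kyotorphin); dose-response range 0.0030-0.0223 mmol/kg. Tail-flick meter, beam set for 7-8 s baseline latency. Baseline 10 min pre-dose, then 15 min to 6 h. Six rats per group; mean ± SE, ANOVA.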

| SMILES | Latency time [s] |
| --- | --- |
| CC(C)CCCC(C)C1CCC2C3CC=C4CC(OC(=O)C(CCCC[n+]5cccc(C(N)=O)c5)NC(=O)C(N)Cc5ccc(O)cc5)CCC4(C)C3CCC12C (configuration not stated) | 17 |
| CC(C)CCCC(C)C1CCC2C3CC=C4CC(OC(=O)C(CCCCN5C=CCC(C(N)=O)=C5)NC(=O)C(Cc5ccc(O)cc5)NC(=O)OC(C)(C)C)CCC4(C)C3CCC12C (configuration not stated) | 26 |
| CC(C)CCCC(C)C1CCC2C3CC=C4CC(OC(=O)C(CCCC[n+]5cccc(C(N)=O)c5)NC(=O)[C@H](Cc5ccc(O)cc5)NC(=O)OC(C)(C)C)CCC4(C)C3CCC12C (some centres not stated) | 10 |
| NC(=O)C1=CN(CCCC[C@H](NC(=O)[C@@H](N)Cc2ccc(O)cc2)C(=O)O)C=CC1 | 10 |
| CC(C)CCCC(C)C1CCC2C3CC=C4CC(OC(=O)C(CCCCN)NC(=O)[C@H](Cc5ccc(O)cc5)NC(=O)OC(C)(C)C)CCC4(C)C3CCC12C (some centres not stated) | 10 |
| NCCCC[C@H](NC(=O)[C@@H](N)Cc1ccc(O)cc1)C(=O)O (H-Tyr-Lys-OH) | 11 |
| NC(N)=NCCC[C@H](NC(=O)[C@@H](N)Cc1ccc(O)cc1)C(=O)O [KYOTORPHIN] | 11 |
